According to ChEMBL document CHEMBL4014338, “Discovery of Small Molecules as Multi-Toll-like Receptor Agonists with Proinflammatory and Anticancer Activities” (J Med Chem, 2017):
The source made the active and inactive calls. The calls are words filed in the database; no cut-off is given here.

Each compound was assayed against Toll-like receptor 3 (Homo sapiens) (UniProt O15455) (assay: Agonist activity at human TLR3 expressed in HEK293 cells assessed as induction of NF-kB activation-mediated SEAP production at 30 uM after 24 hrs by HTS assay). Details: not given.
Assay type: cell-based
Method in brief: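 HTS in HEK293 cells stably expressing human TLR3 plus an NF-κB-inducible SEAP reporter, seeded at 20,000 cells/well and run in duplicate. Library compounds in DMSO at 30 μM final. Poly I:C 5 μg/mL served as positive control and cells + medium + DMSO as negative control. SEAP in supernatant read by QUANTI-Blue; assay quality judged by Z′ factor.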
In the case of `CC1(C)C=Cc2cc(OCc3ccc([N+](=O)[O-])cc3)c(OCc3ccc([N+](=O)[O-])cc3)cc2O1`, the Activity is reported as “Active”.

What follows are compounds tested against T1, Toll-like receptor 3 (Homo sapiens, UniProt O15455) (assay: Agonist activity at human TLR3 expressed in HEK293 cells assessed as induction of NF-kB activation-mediated SEAP production after 24 hrs by HTS assay). Details: not given.
T1 sequence (O15455 whole entry): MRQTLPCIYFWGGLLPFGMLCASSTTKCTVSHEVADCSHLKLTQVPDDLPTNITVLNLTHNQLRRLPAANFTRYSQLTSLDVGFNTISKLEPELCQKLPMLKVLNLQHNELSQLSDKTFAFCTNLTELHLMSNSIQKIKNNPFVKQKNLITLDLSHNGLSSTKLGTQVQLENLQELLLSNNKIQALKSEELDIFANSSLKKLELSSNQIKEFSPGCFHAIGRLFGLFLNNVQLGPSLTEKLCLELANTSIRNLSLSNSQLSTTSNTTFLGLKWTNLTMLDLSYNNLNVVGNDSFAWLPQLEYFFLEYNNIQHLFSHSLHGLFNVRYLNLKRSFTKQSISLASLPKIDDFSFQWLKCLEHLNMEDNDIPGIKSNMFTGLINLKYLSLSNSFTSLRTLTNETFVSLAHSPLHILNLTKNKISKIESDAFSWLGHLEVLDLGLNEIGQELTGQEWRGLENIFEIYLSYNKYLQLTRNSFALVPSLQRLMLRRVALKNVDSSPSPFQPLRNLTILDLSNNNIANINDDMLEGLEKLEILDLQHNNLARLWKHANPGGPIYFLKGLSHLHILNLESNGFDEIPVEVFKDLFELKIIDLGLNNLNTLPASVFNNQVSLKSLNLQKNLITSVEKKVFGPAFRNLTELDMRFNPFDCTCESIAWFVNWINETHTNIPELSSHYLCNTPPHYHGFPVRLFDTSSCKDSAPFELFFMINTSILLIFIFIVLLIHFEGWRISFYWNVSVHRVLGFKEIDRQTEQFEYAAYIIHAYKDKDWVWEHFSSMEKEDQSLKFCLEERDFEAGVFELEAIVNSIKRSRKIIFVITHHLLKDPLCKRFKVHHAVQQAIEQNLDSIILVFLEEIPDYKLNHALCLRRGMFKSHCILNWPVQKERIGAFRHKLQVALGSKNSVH
Assay type: cell-based
Method in brief: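 Stable HEK293 lines expressing a single hTLR plus a SEAP reporter, grown in DMEM/10% FBS with selective antibiotics. Seeded at 5 × 10^4 cells/well for 24 h at 37 °C, then treated 24 h. Supernatant mixed with QUANTI-Blue, 1 h at 37 °C, OD 620 nm. Cognate agonists: Pam3CSK4 (TLR2), poly I:C (TLR3), LPS (TLR4), FLA-BS (TLR5), R848 (TLR7). EC50 as mean ± SD.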
`CC1(C)C=Cc2cc(OCc3ccc([N+](=O)[O-])cc3)c(OCc3ccc([N+](=O)[O-])cc3)cc2O1` gave an EC50 of 22.3 µM. `CC1(C)CC(O)c2cc(OCc3ccc([N+](=O)[O-])cc3)c(OCc3ccc([N+](=O)[O-])cc3)cc2O1` (stereo not given) was tested, and the EC50 was 42.5 µM.

Species: Homo sapiens
Assay: Activation of NF-kB in HEK293 cells assessed as SEAP production at 30 uM after 24 hrs by HTS assay
Assay type: cell-based
Details: not given
Method in brief: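 hTLR3-transfected HEK293 cells carrying an NF-κB-inducible SEAP reporter, seeded at 20,000 cells/well in duplicate; library compounds in DMSO at 30 μM final. Poly I:C 5 μg/mL as positive control; cells + medium + DMSO as negative control. SEAP in supernatant read by QUANTI-Blue; hits ranked on RMS values.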
In the case of `CC1(C)C=Cc2cc(OCc3ccc([N+](=O)[O-])cc3)c(OCc3ccc([N+](=O)[O-])cc3)cc2O1`, the Activity is reported as “inactive”.

These compounds were tested against Toll-like receptor 3 (Homo sapiens) (UniProt O15455) (assay: Agonist activity at human TLR3 expressed in HEK293 cells assessed as induction of NF-kB activation-mediated SEAP production at 25 uM after 24 hrs by HTS assay relative to control). Details: not given.
Assay type: cell-based
Method in brief: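 hTLR3 HEK293 SEAP reporter cells seeded at 5 × 10^4 cells/well for 24 h, exposed to 25 μM for 24 h. Supernatant SEAP detected with QUANTI-Blue (1 h, 37 °C, OD 620 nm). Activation normalized to untreated cells and expressed as fold change.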
`CC1(C)CC(O)c2cc(OCc3ccc([N+](=O)[O-])c(F)c3)c(OCc3ccc([N+](=O)[O-])c(F)c3)cc2O1` (stereo not given) was tested, and the fold change (FC) was 2.34. `O=[N+]([O-])c1ccc(COc2cc3c(cc2OCc2ccc([N+](=O)[O-])cc2)OC2(C=C3)CCCCCC2)cc1` gave a fold change (FC) of 1.07. `CC1(C)C=Cc2cc(O)c(OCc3ccc([N+](=O)[O-])cc3)cc2O1` was tested, and the fold change (FC) was 1.17. In the case of `CC1(C)C=Cc2cc(OCc3ccc([N+](=O)[O-])c(F)c3)c(OCc3ccc([N+](=O)[O-])c(F)c3)cc2O1`, the fold change (FC) is reported as 1.24. For `COc1ccc(COc2cc3c(cc2OCc2ccc(OC)c(F)c2)OC(C)(C)C=C3)cc1F`, the fold change (FC) was 1.06. In the case of `O=[N+]([O-])c1ccc(COc2cc3c(cc2OCc2ccc([N+](=O)[O-])cc2)OC2(C=C3)CCCCC2)cc1`, the fold change (FC) is reported as 1. In the case of `CC1(C)C=Cc2cc(OCc3ccc(F)c(F)c3)c(OCc3ccc(F)c(F)c3)cc2O1`, the fold change (FC) is reported as 0.99. `CC1(C)CC(O)c2cc(OCc3ccc(F)c(F)c3)c(OCc3ccc(F)c(F)c3)cc2O1` (stereo not given) was tested, and the fold change (FC) was 0.95. Compound `O=[N+]([O-])c1ccc(COc2cc3c(cc2OCc2ccc([N+](=O)[O-])cc2)OC2(C=C3)CCCC2)cc1` has a fold change (FC) of 1.22. With `CC1(C)C=Cc2cc(OCc3ccc([N+](=O)[O-])cc3)c(OCc3ccc([N+](=O)[O-])cc3)cc2O1` the fold change (FC) was 5.34. With `CC1(C)CC(=O)c2cc(OCc3ccc(F)c(F)c3)c(OCc3ccc(F)c(F)c3)cc2O1` the fold change (FC) was 1.22. Work on `CC1(C)C=Cc2cc(OCc3ccccc3[N+](=O)[O-])c(OCc3ccccc3[N+](=O)[O-])cc2O1` yielded a fold change (FC) of 1.08. `COc1ccc(COc2cc3c(cc2OCc2ccc(OC)c(F)c2)C(=O)CC(C)(C)O3)cc1F` gave a fold change (FC) of 1.08. With `CC1(C)CC(=O)c2cc(OCc3ccc([N+](=O)[O-])cc3)c(OCc3ccc([N+](=O)[O-])cc3)cc2O1` the fold change (FC) was 1.76. Compound `CC1(C)CC(O)c2cc(OCc3ccc(C(F)(F)F)cc3)c(OCc3ccc(C(F)(F)F)cc3)cc2O1` (stereo not given) has a fold change (FC) of 2.36. For `COc1cc2c(cc1OCc1ccc([N+](=O)[O-])cc1)C=CC(C)(C)O2`, the fold change (FC) was 1.19. With `CC1(C)C=Cc2cc(OC(=O)c3ccc([N+](=O)[O-])cc3)c(OC(=O)c3ccc([N+](=O)[O-])cc3)cc2O1` the fold change (FC) was 1.65. In the case of `CCC1(CC)C=Cc2cc(OCc3ccc([N+](=O)[O-])cc3)c(OCc3ccc([N+](=O)[O-])cc3)cc2O1`, the fold change (FC) is reported as 1.16. In the case of `COc1ccc(COc2cc3c(cc2OCc2ccc(OC)c(F)c2)C(O)CC(C)(C)O3)cc1F` (stereo not given), the fold change (FC) is reported as 1.34. Work on `CC1(C)CC(=O)c2cc(OCc3ccc(C(F)(F)F)cc3)c(OCc3ccc(C(F)(F)F)cc3)cc2O1` yielded a fold change (FC) of 1.19. Compound `CC1(C)CC(O)c2cc(OCc3ccc([N+](=O)[O-])cc3)c(OCc3ccc([N+](=O)[O-])cc3)cc2O1` (stereo not given) has a fold change (FC) of 2.5. `CC1(C)C=Cc2cc(OCc3ccc(C(F)(F)F)cc3)c(OCc3ccc(C(F)(F)F)cc3)cc2O1` gave a fold change (FC) of 0.99. `CC1(C)C=Cc2cc(OCc3cccc([N+](=O)[O-])c3)c(OCc3cccc([N+](=O)[O-])c3)cc2O1` showed a fold change (FC) of 1.1. In the case of `CC1(C)C=Cc2cc(OCc3ccccc3)c(OCc3ccccc3)cc2O1`, the fold change (FC) is reported as 1.09. Compound `CC1(C)CC(=O)c2cc(OCc3ccc([N+](=O)[O-])c(F)c3)c(OCc3ccc([N+](=O)[O-])c(F)c3)cc2O1` has a fold change (FC) of 1.22.

Each compound was assayed on HEK293 (assay: Cytotoxicity against HEK293 cells at 25 uM). Details: human, hek293, 25 µM.
Assay type: cell-based
In the case of `CC1(C)C=Cc2cc(OCc3ccc([N+](=O)[O-])cc3)c(OCc3ccc([N+](=O)[O-])cc3)cc2O1`, the Activity is reported as “Non-Toxic”.
